# Measurements: ChEMBL document CHEMBL4392836, “Second-generation aryl isonitrile compounds targeting multidrug-resistant Staphylococcus aureus” (Bioorg Med Chem, 2019)
# Assays:
# Staphylococcus aureus [1] = assay: Antibacterial activity against methicillin-resistant Staphylococcus aureus NRS123 USA400 after 18 to 24 hrs by broth microdilution assay; type: functional
# Procedure, shortened: (§1)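 CLSI broth microdilution with modifications. Bacteria cultured in TSB and exposed to compounds or control antibiotics in triplicate. Plates incubated aerobically at 37 °C for 18–24 h. MIC is the lowest concentration preventing visible growth.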
# Acinetobacter baumannii [2] = assay: Antibacterial activity against Acinetobacter baumannii BAA1605 after 18 to 24 hrs in presence of colistin by broth microdilution assay; type: functional
# Procedure, shortened: (§2)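 To permeabilize the outer membrane, CLSI broth microdilution in TSB (triplicate) was run with subinhibitory colistin: ¼ × MIC for A. baumannii, E. cloacae and E. coli strains, and P. aeruginosa; ½ × MIC for K. pneumoniae. Plates incubated aerobically at 37 °C for 18–24 h. MIC taken as the lowest concentration with no visible growth.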
# Pseudomonas aeruginosa [3] = assay: Antibacterial activity against Pseudomonas aeruginosa ATCC 15442 after 18 to 24 hrs in presence of colistin by broth microdilution assay; type: functional; procedure, shortened: as §2
# Escherichia coli [4] = assay: Antibacterial activity against Escherichia coli BW25113 after 18 to 24 hrs in absence of colistin by broth microdilution method; type: functional
# Procedure, shortened: (§3)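 Broth microdilution MIC per CLSI guidelines with modifications. Bacteria grown in TSB and exposed to compounds or control antibiotics in triplicate. Plates incubated aerobically at 37 °C for 18–24 h. MIC taken as the lowest concentration with no visible growth.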
# Klebsiella pneumoniae [5] = assay: Antibacterial activity against Klebsiella pneumoniae ATCC BAA-1705 after 18 to 24 hrs by broth microdilution assay; type: functional; procedure, shortened: as §3
# Enterobacter cloacae [6] = assay: Antibacterial activity against Enterobacter cloacae BAA1134 after 18 to 24 hrs by broth microdilution assay; type: functional; procedure, shortened: as §3
# Acinetobacter baumannii [7] = assay: Antibacterial activity against Acinetobacter baumannii BAA1605 after 18 to 24 hrs by broth microdilution assay; type: functional; procedure, shortened: as §3
# Pseudomonas aeruginosa [8] = assay: Antibacterial activity against Pseudomonas aeruginosa ATCC 15442 after 18 to 24 hrs by broth microdilution assay; type: functional; procedure, shortened: as §3
# Escherichia coli [9] = assay: Antibacterial activity against Escherichia coli BW25113 after 18 to 24 hrs in presence of colistin by broth microdilution method; type: functional; procedure, shortened: as §2
# Klebsiella pneumoniae [10] = assay: Antibacterial activity against Klebsiella pneumoniae ATCC BAA-1705 after 18 to 24 hrs in presence of colistin by broth microdilution assay; type: functional; procedure, shortened: as §2
# Escherichia coli [11] = assay: Antibacterial activity against AcrAB-TolC deficient Escherichia coli […] after 18 to 24 hrs in absence of colistin by broth microdilution method; type: functional; procedure, shortened: as §3
# Escherichia coli [12] = assay: Antibacterial activity against AcrAB-TolC deficient Escherichia coli […] after 18 to 24 hrs in presence of colistin by broth microdilution method; type: functional; procedure, shortened: as §2
# Enterobacter cloacae [13] = assay: Antibacterial activity against Enterobacter cloacae BAA1134 after 18 to 24 hrs in presence of colistin by broth microdilution assay; type: functional; procedure, shortened: as §2
# [14] = Toxicity in wounded skin area of Balb/c mouse infected with methicillin-resistant Staphylococcus aureus USA300 at 2% administered topically twice daily for 5 consecutive days measured 4 times daily during compound dosing; settings: in vivo, topical_or_ocular
# Procedure, shortened: (§4)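 Female Balb/c mice with intradermal MRSA USA300 abscesses were treated topically twice daily for 5 days with a 2% suspension in petroleum jelly, alongside a vehicle group. Mice were checked at least four times daily during infection and treatment for adverse reactions. Wounds were examined for inflammation and toxicity.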
# Staphylococcus aureus [15] = assay: Antibacterial activity against methicillin-resistant Staphylococcus aureus USA300 infected in Balb/c mouse assessed as reduction in bacterial burden in wounded skin area at 2% administered topically twice daily for 5 consecutive days measured 12 hrs post last dose relative to control; type: functional; parameters: scale not given: the % may be the effect or the level left
# Procedure, shortened: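 Eight-week-old female Balb/c mice (n = 5 per group) received an intradermal injection of 40 μL of 1.32 × 10⁹ CFU/mL MRSA USA300. From abscess formation (~48 h), a 2% suspension in petroleum jelly was applied topically twice daily for 5 days, with a vehicle-only group. Mice were euthanized 12 h after the last dose. Wounds were homogenized in PBS, serially diluted and plated on mannitol salt agar (≥16 h, 37 °C). CFU reduction was calculated against vehicle.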
# Mus musculus = assay: Induction of inflammation in wounded skin area of Balb/c mouse infected with methicillin-resistant Staphylococcus aureus USA300 at 2% administered topically twice daily for 5 consecutive days measured 4 times daily during compound dosing; type: organism-based; settings: in vivo, topical_or_ocular; procedure, shortened: as §4
# Staphylococcus aureus [16] = assay: Antibacterial activity against vancomycin-resistant Staphylococcus aureus VRS10 after 18 to 24 hrs by broth microdilution assay; type: functional; procedure, shortened: as §1
# Streptococcus pneumoniae = assay: Antibacterial activity against penicillin-resistant Streptococcus pneumoniae ATCC 700677 after 18 to 24 hrs by broth microdilution assay; type: functional
# Procedure, shortened: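 CLSI broth microdilution with modifications. Bacteria exposed to compounds in triplicate and incubated at 37 °C with 5% CO₂ for 18–24 h. MIC is the lowest concentration preventing visible growth.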
# clinical = settings: human, in vivo, iv, 625 mg
# [17] = Tmax in human at 625 mg, po; type: ADME; settings: in vivo
# Enterococcus faecium = assay: Antibacterial activity against vancomycin-resistant Enterococcus faecium ATCC 700221 after 18 to 24 hrs by broth microdilution assay; type: functional
# Procedure, shortened: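 Broth microdilution per CLSI with modifications. Cultured in BHI and exposed to compounds in triplicate. Incubated aerobically at 37 °C for 18–24 h. MIC read as the lowest concentration with no visible growth.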
# [18] = Cmax in human at 625 mg, iv; type: ADME; parameters: dose 625 mg, route intravenous; settings: in vivo
# [19] = tested on: Staphylococcus epidermidis; assay: Antibacterial activity against methicillin-resistant Staphylococcus epidermidis NRS101 after 18 to 24 hrs by broth microdilution assay; type: functional; procedure, shortened: as §1
# Staphylococcus aureus [20] = assay: Antibacterial activity against methicillin-resistant Staphylococcus aureus USA300 NRS384 after 18 to 24 hrs by broth microdilution assay; type: functional; procedure, shortened: as §1
# Staphylococcus aureus [21] = assay: Antibacterial activity against methicillin-resistant Staphylococcus aureus NRS119 after 18 to 24 hrs by broth microdilution assay; type: functional; procedure, shortened: as §1
# [22] = Cmax in human at 625 mg, po; type: ADME; parameters: dose 625 mg, route oral; settings: in vivo
# Staphylococcus aureus [23] = assay: Antibacterial activity against methicillin-resistant Staphylococcus aureus NRS385 USA500 after 18 to 24 hrs by broth microdilution assay; type: functional; procedure, shortened: as §1
# [24] = Clearance in human at 625 mg, iv; type: ADME; settings: in vivo
# Staphylococcus aureus [25] = assay: Antibacterial activity against vancomycin-resistant Staphylococcus aureus VRS11a after 18 to 24 hrs by broth microdilution assay; type: functional; procedure, shortened: as §1
# [26] = Tmax in human at 625 mg, iv; type: ADME; settings: in vivo
# Staphylococcus aureus [27] = assay: Antibacterial activity against methicillin-sensitive Staphylococcus aureus NRS107 after 18 to 24 hrs by broth microdilution assay; type: functional; procedure, shortened: as §1
compound,measurement,setting,value
N#Cc1ccc(CCc2ccncc2)cc1,MIC,Staphylococcus aureus [1],64 µM
N#Cc1ccc(CCc2cccc(C#N)c2)cc1,MIC,Staphylococcus aureus [1],32 µM
N#Cc1ccc(/C=C/c2ccc(C(F)(F)F)cc2)cc1,MIC,Staphylococcus aureus [1],32 µM
COc1ccc(/C=C/c2ccc(C#N)cc2)cc1,MIC,Staphylococcus aureus [1],32 µM
N#Cc1ccc(CCc2ccccn2)cc1,MIC,Staphylococcus aureus [1],> 64 µM
N#Cc1ccc(/C=C/c2ccccc2C#N)cc1,MIC,Staphylococcus aureus [1],16 µM
N#Cc1ccc(CCc2ccccc2C#N)cc1,MIC,Staphylococcus aureus [1],> 64 µM
N#Cc1ccc(CCC2CCNc3ccccc32)cc1 (stereo not given),MIC,Staphylococcus aureus [1],32 µM
CC[C@H]1OC(=O)[C@H](C)[C@@H](O[C@H]2C[C@@](C)(OC)[C@@H](O)[C@H](C)O2)[C@H](C)[C@@H](O[C@@H]2O[C@H](C)C[C@H](N(C)C)[C@H]2O)[C@](C)(O)C[C@@H](C)C(=O)[C@H](C)[C@@H](O)[C@]1(C)O [ERYTHROMYCIN],MIC,Acinetobacter baumannii [2],4 µM
same,MIC,Pseudomonas aeruginosa [3],4 µM
same,MIC,Escherichia coli [4],64 µM
same,MIC,Klebsiella pneumoniae [5],> 64 µM
same,MIC,Enterobacter cloacae [6],> 64 µM
same,MIC,Acinetobacter baumannii [7],16 µM
same,MIC,Pseudomonas aeruginosa [8],> 64 µM
same,MIC,Escherichia coli [9],1 µM
same,MIC,Klebsiella pneumoniae [10],16 µM
same,MIC,Escherichia coli [11],2 µM
same,MIC,Escherichia coli [12],0.5 µM
same,MIC,Enterobacter cloacae [13],1 µM
CC(=O)O[C@H]1C[C@@]2(C)[C@@H](C[C@@H](O)[C@H]3[C@@]4(C)CC[C@@H](O)[C@@H](C)[C@@H]4CC[C@@]32C)/C1=C(\CCC=C(C)C)C(=O)O [FUSIDIC ACID],Activity,[14],Non-Toxic
same,Activity,Staphylococcus aureus [15],77.78%
same,Activity,Mus musculus,Non-Toxic
CC(=O)NC[C@H]1CN(c2ccc(N3CCOCC3)c(F)c2)C(=O)O1 [LINEZOLID],MIC,Staphylococcus aureus [16],2 µM
same,MIC,Streptococcus pneumoniae,2 µM
same,MIC,Acinetobacter baumannii [2],> 64 µM
same,half-life,clinical,264 min
same,MIC,Pseudomonas aeruginosa [3],> 64 µM
same,Tmax,[17],1.33 h
same,MIC,Staphylococcus aureus [1],1 µM
same,MIC,Escherichia coli [4],> 64 µM
same,MIC,Klebsiella pneumoniae [5],> 64 µM
same,MIC,Enterobacter cloacae [6],> 64 µM
same,MIC,Enterococcus faecium,0.5 µM
same,MIC,Acinetobacter baumannii [7],> 64 µM
same,Cmax,[18],13400 ng/mL
same,MIC,[19],2 µM
same,MIC,Staphylococcus aureus [20],2 µM
same,MIC,Staphylococcus aureus [21],32 µM
same,Cmax,[22],12700 ng/mL
same,MIC,Pseudomonas aeruginosa [8],> 64 µM
same,MIC,Staphylococcus aureus [23],4 µM
same,MIC,Escherichia coli [9],> 64 µM
same,clearance,[24],1.74 mL/min/kg
same,MIC,Staphylococcus aureus [25],2 µM
same,Tmax,[26],30 min
same,MIC,Klebsiella pneumoniae [10],> 64 µM
same,MIC,Staphylococcus aureus [27],2 µM
same,MIC,Escherichia coli [11],16 µM
same,MIC,Escherichia coli [12],16 µM
same,MIC,Enterobacter cloacae [13],16 µM
CN[C@H](CC(C)C)C(=O)N[C@H]1C(=O)N[C@@H](CC(N)=O)C(=O)N[C@H]2C(=O)N[C@H]3C(=O)N[C@H](C(=O)N[C@H](C(=O)O)c4cc(O)cc(O)c4-c4cc3ccc4O)[C@H](O)c3ccc(c(Cl)c3)Oc3cc2cc(c3O[C@@H]2O[C@H](CO)[C@@H](O)[C@H](O)[C@H]2O[C@H]2C[C@](C)(N)[C@H](O)[C@H](C)O2)Oc2ccc(cc2Cl)[C@H]1O [VANCOMYCIN],MIC,Staphylococcus aureus [16],> 64 µM
same,MIC,Streptococcus pneumoniae,1 µM
same,MIC,Staphylococcus aureus [1],1 µM
same,MIC,Klebsiella pneumoniae [5],> 64 µM
same,MIC,Enterobacter cloacae [6],> 64 µM
same,MIC,Enterococcus faecium,> 64 µM
same,MIC,Acinetobacter baumannii [7],32 µM
same,MIC,[19],4 µM
same,MIC,Staphylococcus aureus [20],1 µM
same,MIC,Staphylococcus aureus [21],1 µM
same,MIC,Pseudomonas aeruginosa [8],> 64 µM
same,MIC,Staphylococcus aureus [23],1 µM
same,MIC,Staphylococcus aureus [25],> 64 µM
same,MIC,Staphylococcus aureus [27],1 µM
